Assay results from publication PMC8822587 (ACS infectious diseases, 2021).
Like-named read-outs stand apart in the source and are kept apart here. Non-standard residues stand in square brackets, D forms with d. Residues, ends and D or L forms follow the SMILES beside them. ξ: configuration not given here. Aoe = N[C@@H](CCCCCC(=O)[C@@H]1CO1)C(=O)O; Aoe(9ξ) = N[C@@H](CCCCCC(=O)C1CO1)C(=O)O; Pip = O=C(O)[C@@H]1CCCCN1

What was measured:
[1] = system: HepG2 hepatocarcinoma cells; test: MTS human cell cytotoxicity assay; type: cell-based; settings: for EC50: read-out: HepG2 EC50
[2] = system: asynchronous P. falciparum Dd2 parasites; test: Rate of killing assay with compound wash-off; type: cell-based, Plasmodium falciparum; settings: 10 × EC50, exposure 24 or 48 h, then wash-off
[3] = system: P. falciparum strain Dd2; test: SYBR Green I fluorescence antiplasmodial assay, Dd2; type: cell-based, Plasmodium falciparum
[4] = system: acetyl-histone H4 in 3D7 parasite culture; test: Immunoblot of histone H4 hyperacetylation; type: cell-based, Plasmodium falciparum; settings: 3D7 trophozoites, 5× EC50, 4 h, versus DMSO
[5] = target: T1, recombinant PfHDAC1 (Plasmodium falciparum, UniProt Q7K6A1); test: biochemical
T1 sequence (Q7K6A1 1-449): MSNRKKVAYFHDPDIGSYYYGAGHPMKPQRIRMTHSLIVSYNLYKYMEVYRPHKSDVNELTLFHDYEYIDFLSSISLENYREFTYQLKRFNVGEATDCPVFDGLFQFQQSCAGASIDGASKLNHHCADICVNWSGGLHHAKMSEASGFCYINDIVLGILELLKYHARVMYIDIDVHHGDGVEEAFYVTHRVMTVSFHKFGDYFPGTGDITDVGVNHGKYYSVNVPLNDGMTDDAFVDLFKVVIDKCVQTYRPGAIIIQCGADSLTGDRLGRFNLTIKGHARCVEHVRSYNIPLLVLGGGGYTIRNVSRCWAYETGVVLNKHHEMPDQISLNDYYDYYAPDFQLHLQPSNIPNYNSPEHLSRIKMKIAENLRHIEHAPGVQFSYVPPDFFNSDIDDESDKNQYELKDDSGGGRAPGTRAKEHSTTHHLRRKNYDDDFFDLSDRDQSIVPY

[6] = system: histone H4 acetylation in Plasmodium culture; test: Immunofluorescence assay with anti-acetyl histone H4; type: cell-based, Plasmodium falciparum; settings: synchronous cultures, 5x EC50
[7] = system: synchronous Dd2 parasites; test: Stage specific inhibition assay; type: cell-based, Plasmodium falciparum; settings: 5 × EC50, synchronous Dd2
Outline: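 Stage development assessed by Giemsa smears at every condition and time point, plus flow cytometry. Flow samples fixed in 4% paraformaldehyde for 30 min at 37°C, washed 3x in PBS, held at 4°C, then resuspended in 0.25% Triton X-100 and shaken at 500 RPM for 10 min. Parasites gated against an uninfected RBC control; treated-culture histograms overlaid on vehicle-treated culture.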

[8] = system: P. falciparum 3D7; settings: read-out: P. falciparum 3D7 EC50; literature values; cited from earlier work
[9] = 48 h treatment, MTS, mean of triplicate ± SE/SEM
[10] = read-out: PfHDAC1 IC50, recombinant enzyme, 2 h at 37°C, mean of duplicate ± SEM

FR235222 [Compound 3]
EC50 [1, 9]: 260 ± 60 nM | killing profile [2]: plasmodistatic

Deoxy-WF 20782B [Compound 5]
EC50 [1, 9]: 880 ± 50 nM | fold increase in EC50 compared with epoxide or alcohol R1 analogs ([3]; ethyl analog versus analogs with epoxide or alcohol at R1): 2–6 fold

C[C@@H]1NC(=O)[C@H](CCCCCC(=O)[C@@H]2CO2)NC(=O)[C@H]2CCCN2C(=O)[C@H](Cc2ccccc2)NC1=O [Compound 2, 1-alaninechlamydocin] (cyclo(AF[dP][Aoe]))
EC50 [1, 9]: 38 ± 6 nM | histone H4 acetylation (Western blot) [4]: hyperacetylation

NA 1309 [Compound 7]
EC50 [1, 9]: > 25000 nM | IC50 [5, 10]: 6300 ± 800 nM

O=C(CCCCCCC(=O)Nc1ccccc1)NO [SAHA, suberanilohydroxamic acid]
histone H4 acetylation (immunofluorescence) [6]: noticeable increase in histone H4 acetylation | IC50 [5]: 92 ± 20 nM | histone H4 acetylation (Western blot) [4]: hyperacetylation | effect of treatment at 6 HPI [7]: resemble late trophozoite | effect of treatment at 42 HPI [7]: partially inhibited at schizogony

CC1(C)NC(=O)[C@H](CCCCCC(=O)[C@H]2CO2)NC(=O)[C@H]2CCCN2C(=O)[C@H](Cc2ccccc2)NC1=O [Compound 1, chlamydocin]
Selectivity Index (SI) ([1]; HepG2 EC50 / average of Dd2 EC50 and 3D7 EC50): 17 | EC50 ([1]; Homo sapiens, HepG2, 48 h): 530 ± 7 nM | EC50 ([3]; Plasmodium falciparum, DD2, 72 h, read-out: Dd2 EC50): 31 ± 7 nM

WF 27082F [Compound 4]
EC50 [1, 9]: 150 ± 40 nM

CC(C)C[C@@H]1NC(=O)[C@@H](Cc2ccccc2)NC(=O)[C@H](CCCCCC(=O)C2CO2)NC(=O)[C@@H]2CCCCN2C1=O (some centres unmarked) [Compound 11, WF-3161] (cyclo(L[Pip][Aoe(9ξ)][dF]))
EC50 [1, 9]: 22000 ± 900 nM | IC50 [5, 10]: 2 ± 2 nM

C[C@@H]1NC(=O)[C@H]2CCCN2C(=O)[C@H](CCCCCC(=O)[C@@H]2CO2)NC(=O)[C@@H](C)NC1=O [HC toxin]
EC50 [8]: 29 ± 2 nM
